Data reported in ChEMBL document CHEMBL1127082, “3,4-Dihydroxychalcones as potent 5-lipoxygenase and cyclooxygenase inhibitors” (J Med Chem, 1993).

How the values were obtained:
[1] = Inhibition of Prostaglandin G/H synthase activity in sheep seminal vesicle was determined; assay type: tissue-based, Ovis aries
Outline: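 Sheep seminal vesicle microsomes (32 μg protein) were incubated with [14C]arachidonic acid (0.1 μCi/mL) in pH 7.4 phosphate buffer containing glutathione, epinephrine and EDTA for 10 min at 37 °C. Substrate was removed by two hexane/EtOAc extractions, and aqueous-phase radioactivity was counted by scintillation.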

[2] = target: T1, Polyunsaturated fatty acid 5-lipoxygenase (Rattus norvegicus, UniProt P12527); experiment: In vitro inhibition against 5-lipoxygenase in RBL-1 cells was determined; assay type: cell-based
T1 sequence (P12527 whole entry): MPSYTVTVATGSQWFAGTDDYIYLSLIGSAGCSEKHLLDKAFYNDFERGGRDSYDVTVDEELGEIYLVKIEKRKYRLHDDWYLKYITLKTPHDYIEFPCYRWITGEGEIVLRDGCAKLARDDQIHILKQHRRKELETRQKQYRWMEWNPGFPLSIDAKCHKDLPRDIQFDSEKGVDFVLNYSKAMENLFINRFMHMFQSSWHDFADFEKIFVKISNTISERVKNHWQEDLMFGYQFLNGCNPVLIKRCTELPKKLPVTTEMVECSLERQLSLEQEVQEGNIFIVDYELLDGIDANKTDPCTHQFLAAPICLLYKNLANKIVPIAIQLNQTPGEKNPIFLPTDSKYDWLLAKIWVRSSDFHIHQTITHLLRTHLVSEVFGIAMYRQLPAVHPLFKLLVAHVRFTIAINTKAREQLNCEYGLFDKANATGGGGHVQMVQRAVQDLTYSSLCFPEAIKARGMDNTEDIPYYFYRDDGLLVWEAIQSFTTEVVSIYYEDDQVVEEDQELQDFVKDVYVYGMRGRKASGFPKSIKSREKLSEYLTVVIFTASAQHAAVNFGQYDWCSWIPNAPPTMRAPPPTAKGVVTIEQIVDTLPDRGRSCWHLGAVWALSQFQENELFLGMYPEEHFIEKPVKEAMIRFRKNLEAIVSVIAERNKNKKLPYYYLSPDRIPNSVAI

[3] = target: Prostaglandin G/H synthase 1 (Ovis aries) (UniProt P05979); experiment: Inhibition of Prostaglandin G/H synthase activity in sheep seminal vesicle was determined at 100 uM
Prostaglandin G/H synthase 1 (Ovis aries), sequence (P05979 whole entry, looked up): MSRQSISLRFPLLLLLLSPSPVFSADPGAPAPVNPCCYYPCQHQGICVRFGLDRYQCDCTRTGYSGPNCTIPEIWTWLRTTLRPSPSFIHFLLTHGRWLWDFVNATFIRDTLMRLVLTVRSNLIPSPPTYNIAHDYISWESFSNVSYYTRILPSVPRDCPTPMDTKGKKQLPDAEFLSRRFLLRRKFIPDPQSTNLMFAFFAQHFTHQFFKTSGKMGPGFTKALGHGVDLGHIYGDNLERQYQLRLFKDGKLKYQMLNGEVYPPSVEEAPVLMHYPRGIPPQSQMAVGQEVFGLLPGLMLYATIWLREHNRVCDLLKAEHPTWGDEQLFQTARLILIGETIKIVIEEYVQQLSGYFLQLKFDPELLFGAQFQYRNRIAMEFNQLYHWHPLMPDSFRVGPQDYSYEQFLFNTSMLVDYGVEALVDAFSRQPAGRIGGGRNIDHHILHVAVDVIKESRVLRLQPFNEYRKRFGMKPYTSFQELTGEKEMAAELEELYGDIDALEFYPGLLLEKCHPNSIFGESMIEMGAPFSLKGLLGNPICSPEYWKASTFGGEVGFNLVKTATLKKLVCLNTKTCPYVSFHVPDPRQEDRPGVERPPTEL

[4] = species on record: Rattus norvegicus; experiment: Inhibition of lipid peroxidation in rat liver microsomes at 1 uM; assay type: functional
[5] = target: Prostaglandin G/H synthase 1 (Ovis aries) (UniProt P05979); experiment: Inhibition of Prostaglandin G/H synthase activity in sheep seminal vesicle was determined 100 uM
[6] = target: Prostaglandin G/H synthase 1 (Ovis aries) (UniProt P05979); experiment: as above; remark: listed apart in the source
[7] = target: T2, Polyunsaturated fatty acid 5-lipoxygenase (Rattus norvegicus) (UniProt P12527); experiment: In vitro inhibition against 5-lipoxygenase in RBL-1 cells was determined at 10e-4 M; assay type: cell-based
T2 sequence (whole entry): T1 sequence (P12527 whole entry)
Outline: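 RBL-1 cells grown in RPMI-1640 with 10% heat-inactivated newborn calf serum at 37 °C in 5% CO2, harvested in growth phase, suspended in 50 mM phosphate buffer pH 7.4 (0.25 M sucrose, 1 mM EDTA, 2 mM glutathione) and stored at -70 °C. Homogenate (5 × 10⁶ cells), 2 mM CaCl2 and 0.66 mM arachidonic acid incubated 3 min at 37 °C. MeOH stop, 5-HETE by HPLC at 235 nm. Percent inhibition versus control at 10⁻⁴ M, mean of two determinations.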

[8] = tested on: Mus musculus; experiment: Inhibition of arachidonic acid induced mouse ear edema at 30 ug/ear; assay type: functional
Outline: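 Male ICR mice (25–28 g), 4–8 per group, received the compound topically in acetone, then 1 mg arachidonic acid on the inner surface of one ear. After 1 h, swelling was taken as the weight difference between challenged and unchallenged ears. Inhibition = (C−T)/C × 100; mean ± SE; Student's t test.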

[9] = target: Prostaglandin G/H synthase 1 (Ovis aries) (UniProt P05979); experiment: Inhibition of Prostaglandin G/H synthase activity in sheep seminal vesicle was determined; set-up: concentration or dose not given beside the values; details: concentration not given here
[10] = target: T2, Polyunsaturated fatty acid 5-lipoxygenase (Rattus norvegicus); experiment: In vitro inhibition against 5-lipoxygenase in RBL-1 cells was determinedb at 100 uM; assay type: cell-based
Outline: (§1)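 Single-concentration test at 100 μM, given as percent inhibition versus control, average of two determinations. RBL-1 cell homogenate (5 × 10⁶ cells) with 2 mM CaCl2 and 0.66 mM arachidonic acid, pH 7.4 phosphate buffer, 3 min at 37 °C. 5-HETE was measured by HPLC absorbance at 235 nm.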

[11] = target: Cyclooxygenase (Homo sapiens) (UniProt P35354+P23219); experiment: Inhibition of Prostaglandin G/H synthase activity in sheep seminal vesicle was determined 10E-4 […]; assay type: tissue-based; details: Ovis aries, target entry is the homologue from another species
[12] = target: T2, Polyunsaturated fatty acid 5-lipoxygenase (Rattus norvegicus); experiment: In vitro inhibition against 5-lipoxygenase in RBL-1 cells was determined at 100 uM; assay type: cell-based; outline: as §1

Compound: COc1ccc(C(=O)/C=C/c2ccc(O)c(O)c2)c(OC)c1
- IC50 [1]: 160 µM
- IC50 [2]: 0.01 µM

Compound: COc1cc(C(=O)/C=C/c2ccc(O)c(O)c2)ccc1O
- inhibition [3]: 14%
- IC50 [2]: 0.009 µM

Compound: O=C(/C=C/c1ccc(O)c(O)c1)c1ccc(O)cc1O [BUTEIN]
- inhibition [4]: 40%
- IC50 [5]: 120 µM
- IC50 [2]: 0.0046 µM

Compound: O=C(/C=C/c1ccccc1)c1ccc(O)cc1
- inhibition [4]: 5%
- inhibition [6]: 20%

Compound: Cc1cc(C)c(C(=O)/C=C/c2ccc(O)c(O)c2)c(C)c1
- IC50 [1]: 280 µM
- IC50 [2]: 0.4 µM

Compound: CN1C(C(=O)Nc2ccccn2)=C(O)c2ccccc2S1(=O)=O [PIROXICAM]
- inhibition [7]: 19%
- IC50 [1]: 460 µM

Compound: O=C(/C=C/c1ccc(O)c(O)c1)c1cc(O)ccc1O
- IC50 [1]: 170 µM
- IC50 [2]: 0.064 µM

Compound: COc1ccc2c(c1)c(CC(=O)O)c(C)n2C(=O)c1ccc(Cl)cc1 [INDOMETHACIN]
- Inhibition [8]: 4.8%
- IC50 [1]: 0.8 µM

Compound: CCOc1ccc(O)c(C(=O)/C=C/c2ccc(O)c(O)c2)c1
- Inhibition [8]: 42%
- IC50 [1]: 130 µM
- IC50 [2]: 0.0053 µM

Compound: Oc1c(Cc2ccccc2)ccc2ccccc12
- Inhibition [8]: 67%
- IC50 [1]: 24 µM
- IC50 [2]: 0.0069 µM

Compound: O=C(/C=C/c1ccc(O)c(O)c1)c1ccccc1O
- inhibition [4]: 45%
- IC50 [5]: 44 µM
- IC50 [2]: 0.023 µM

Compound: CC(Cc1ccc(O)c(O)c1)C(C)Cc1ccc(O)c(O)c1 (stereo not given) [NORDIHYDROGUAIARETIC ACID]
- IC50 [1]: 210 µM

Compound: COc1cccc(C(=O)/C=C/c2ccc(O)c(O)c2)c1
- IC50 [1]: 15 µM
- IC50 [2]: 0.0065 µM

Compound: COc1ccc(/C=C/C(=O)c2ccccc2O)cc1O
- inhibition [4]: 11%
- inhibition [9]: 8.6%
- inhibition [10]: -4.5%

Compound: COc1ccc(OC)c(C(=O)/C=C/c2ccc(O)c(O)c2)c1
- IC50 [1]: 9.2 µM

Compound: Cc1ccc(O)c(C(=O)/C=C/c2ccc(O)c(O)c2)c1
- IC50 [1]: 120 µM
- IC50 [2]: 0.039 µM

Compound: CC(C)Oc1ccc(C(=O)/C=C/c2ccc(O)c(O)c2)cc1
- inhibition [3]: 11%
- IC50 [2]: 0.041 µM

Compound: O=C(/C=C/c1ccc(O)c(O)c1)c1ccc([N+](=O)[O-])cc1
- IC50 [2]: 0.023 µM
- inhibition [9]: 5%

Compound: COc1cc(/C=C/C(=O)c2ccc(Cl)cc2)ccc1O
- IC50 [1]: 41 µM
- IC50 [2]: 8.9 µM

Compound: O=C(/C=C/c1ccc(O)cc1)c1ccc(O)cc1O [ISOLIQUIRITIGENIN]
- inhibition [4]: 9%
- IC50 [2]: 35 µM

Compound: O=c1c(O)c(-c2ccc(O)c(O)c2)oc2cc(O)cc(O)c12
- inhibition [11]: 13%

Compound: CCOc1ccc(OC)cc1C(=O)/C=C/c1ccc(O)c(O)c1
- IC50 [1]: 2 µM
- IC50 [2]: 0.027 µM

Compound: O=C(/C=C/c1ccc(O)c(O)c1)c1ccc(O)cc1
- inhibition [4]: 36%
- IC50 [1]: 320 µM

Compound: O=C(/C=C/c1ccc(O)c(O)c1)c1ccccc1Cl
- IC50 [5]: 71 µM
- IC50 [2]: 0.092 µM

Compound: CCOc1ccc(OCC)c(C(=O)/C=C/c2ccc(O)c(O)c2)c1
- Inhibition [8]: -18%
- IC50 [1]: 24 µM
- IC50 [2]: 0.0024 µM

Compound: COc1cc(C(=O)/C=C/c2ccc(O)c(O)c2)cc(OC)c1OC
- inhibition [3]: 13%
- IC50 [2]: 0.016 µM

Compound: CCCCOc1ccc(O)c(C(=O)/C=C/c2ccc(O)c(O)c2)c1
- Inhibition [8]: 33%
- inhibition [3]: 4.2%
- IC50 [2]: 1 µM

Compound: COc1ccc(C(=O)/C=C/c2ccc(O)c(O)c2)c(O)c1 [CALYTHROPSIN]
- IC50 [1]: 65 µM

Compound: O=C(/C=C/c1ccc(O)c(O)c1)c1ccccc1
- inhibition [4]: 44%
- IC50 [1]: 34 µM
- IC50 [2]: 0.043 µM

Compound: O=C(/C=C/c1ccc(O)c(O)c1)c1c(O)cc(O)cc1O [3,4,2',4',6'-PENTAHYDROXYCHALCONE]
- inhibition [4]: 18%
- IC50 [2]: 0.14 µM
- inhibition [6]: 11%

Compound: COc1ccc(C(=O)/C=C/c2ccc(O)c(O)c2)cc1
- IC50 [1]: 490 µM
- IC50 [2]: 0.02 µM

Compound: O=C(O)c1ccccc1Nc1cccc(C(F)(F)F)c1 [FLUFENAMIC ACID]
- inhibition [7]: -0.1%
- IC50 [1]: 19 µM

Compound: CN(C)c1cccc(C(=O)/C=C/c2ccc(O)c(O)c2)c1
- IC50 [1]: 41 µM
- IC50 [2]: 0.0098 µM

Compound: O=C(/C=C/c1ccc(O)cc1)c1c(O)cc(O)cc1O
- inhibition [4]: 8%
- inhibition [9]: 3.1%

Compound: COc1ccc(C(=O)/C=C/c2ccc(O)c(O)c2)cc1OC
- IC50 [1]: 140 µM
- IC50 [2]: 0.018 µM

Compound: CC(C)Oc1ccc(O)c(C(=O)/C=C/c2ccc(O)c(O)c2)c1
- IC50 [1]: 140 µM
- IC50 [2]: 0.011 µM

Compound: CC(C)c1ccc(O)c(C(=O)/C=C/c2ccc(O)c(O)c2)c1
- Inhibition [8]: 16%
- IC50 [1]: 37 µM
- IC50 [2]: 0.004 µM

Compound: COc1ccc(C)cc1C(=O)/C=C/c1ccc(O)c(O)c1
- Inhibition [8]: 47%
- IC50 [1]: 30 µM
- IC50 [2]: 0.024 µM

Compound: Cc1ccc(C)c(C(=O)/C=C/c2ccc(O)c(O)c2)c1
- IC50 [1]: 44 µM
- IC50 [2]: 0.016 µM

Compound: COc1cccc(OC)c1C(=O)/C=C/c1ccc(O)c(O)c1
- inhibition [3]: 15%
- IC50 [2]: 0.37 µM

Compound: O=C(/C=C/c1ccccc1)c1ccccc1O
- inhibition [4]: 6%
- inhibition [12]: 19%
- inhibition [6]: 13%

Compound: O=C(/C=C/c1ccccc1)c1c(O)cc(O)cc1O [2',4',6-TRIHYDROXYCHALCONE]
- inhibition [4]: 9%
- inhibition [9]: 6.9%

Compound: COc1cc(/C=C/C(=O)c2ccccc2O)ccc1O
- inhibition [4]: 14%
- IC50 [5]: 63 µM

Compound: CN(C)c1ccc(C(=O)/C=C/c2ccc(O)c(O)c2)cc1
- IC50 [1]: 810 µM
- IC50 [2]: 0.0047 µM

Compound: O=C1CCN(c2ccccc2)N1 [PHENIDONE]
- Inhibition [8]: 24.6%
- IC50 [1]: 80 µM

Compound: O=C(/C=C/c1ccc(O)cc1)c1ccccc1O
- inhibition [4]: 6%
- IC50 [1]: 390 µM

Compound: O=C(/C=C/c1ccc(O)c(O)c1)c1ccc(Cl)cc1
- IC50 [1]: 1400 µM
- IC50 [2]: 0.0085 µM

Compound: O=C(/C=C/c1ccc(O)c(O)c1)c1cccc(O)c1
- inhibition [4]: 24%
- IC50 [1]: 140 µM
- IC50 [2]: 0.0042 µM

Compound: COc1ccc(C(=O)/C=C/c2ccc(O)c(OC)c2)cc1
- inhibition [4]: 2.3%
- IC50 [2]: 12 µM
- inhibition [9]: -7.3%

Compound: Cc1cccc(C(=O)/C=C/c2ccc(O)c(O)c2)c1
- IC50 [1]: 71 µM
- IC50 [2]: 0.027 µM

Compound: Cc1ccc(C(=O)/C=C/c2ccc(O)c(O)c2)c(C)c1
- IC50 [1]: 41 µM
- IC50 [2]: 0.017 µM

Compound: COc1ccccc1C(=O)/C=C/c1ccc(O)c(O)c1
- IC50 [1]: 13 µM
- IC50 [2]: 0.027 µM

Compound: COc1ccc(OC(C)C)cc1C(=O)/C=C/c1ccc(O)c(O)c1
- Inhibition [8]: 34%
- IC50 [1]: 60 µM
- IC50 [2]: 0.014 µM

Compound: O=C(/C=C/c1ccc(O)c(O)c1)c1ccccc1C(F)(F)F
- IC50 [1]: 230 µM
- IC50 [2]: 0.058 µM

Compound: CCOc1ccc(OC)c(C(=O)/C=C/c2ccc(O)c(O)c2)c1
- IC50 [1]: 26 µM
- IC50 [2]: 0.0038 µM

Compound: Cc1ccc(C(=O)/C=C/c2ccc(O)c(O)c2)cc1
- IC50 [1]: 210 µM
- IC50 [2]: 0.076 µM

Compound: O=C(/C=C/c1ccccc1)c1ccc(O)cc1O [2',4'-DIHYDROXYCHALCONE]
- inhibition [4]: 5%
- IC50 [1]: 280 µM
